Arrestin-AP2 inh – inhibitors of beta-arrestin/AP2 binding, primary screen, biochemical, GPCR trafficking, flow cytometry; beta-arrestin 1 C-terminal peptide binding to AP2 beta2-adaptin appendage (human); FITC-arrestin peptide / GST-AP2 beads; AP2 beta2 appendage carries R879A mutation; inhibition, % at 10 µM; actives 0.31% (n = 340,000); AID 504490, 2011;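 active = inhibition above a set limit, near 3 SD of compounds lacking own fluorescence, cut at about 54% in these data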;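 note: plate controls were DMSO wells for no effect and 5 µM unlabelled arrestin peptide for full effect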
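test system = AP2 appendage R879A on GSH beads | buffer or medium = PBS plus Tween 20 (0.05%) and BSA (0.1%) | incubation = 12 min plus 1 h, RT | detection = bead flow cytometry, FITC channel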
MEKK2mut PB1 HTS – MEK5 binding signal on mutant MEKK2 PB1, primary screen, biochemical, multiplex bead flow cytometry, Alexa488-MEK5. Alexa488-MEK5 binding to MEKK2 mutant. percent response, % at 10 µM. actives 0.35% (n = 290,000). AID 1530, 2009; in the data active = percent response above about 24%, passing the limit was not always enough
MEKK3 PB1 HTS – modulators of MEKK3-MEK5 PB1 binding, primary screen, biochemical, wildtype MEKK3, multiplex bead flow cytometry, Alexa488-MEK5. binding response (% of control), % at 10 µM. bead-based flow cytometry, Alexa488-MEK5 binding to MEKK3; actives lie on both sides; 0 = blocked by unlabeled MEK5, 100 = vehicle. AID 1529, 2009. Mitogen-activated protein kinase kinase kinase 3 (Homo sapiens), Q99759. actives 1.4% (n = 290,000);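 active = binding response more than 3 SD above or below the average of its plate-row segment, actives on both sides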;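 note: Alexa488 bead fluorescence after subtracting the streptavidin-only scavenger bead signal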
Target sequence (Q99759 whole entry, looked up): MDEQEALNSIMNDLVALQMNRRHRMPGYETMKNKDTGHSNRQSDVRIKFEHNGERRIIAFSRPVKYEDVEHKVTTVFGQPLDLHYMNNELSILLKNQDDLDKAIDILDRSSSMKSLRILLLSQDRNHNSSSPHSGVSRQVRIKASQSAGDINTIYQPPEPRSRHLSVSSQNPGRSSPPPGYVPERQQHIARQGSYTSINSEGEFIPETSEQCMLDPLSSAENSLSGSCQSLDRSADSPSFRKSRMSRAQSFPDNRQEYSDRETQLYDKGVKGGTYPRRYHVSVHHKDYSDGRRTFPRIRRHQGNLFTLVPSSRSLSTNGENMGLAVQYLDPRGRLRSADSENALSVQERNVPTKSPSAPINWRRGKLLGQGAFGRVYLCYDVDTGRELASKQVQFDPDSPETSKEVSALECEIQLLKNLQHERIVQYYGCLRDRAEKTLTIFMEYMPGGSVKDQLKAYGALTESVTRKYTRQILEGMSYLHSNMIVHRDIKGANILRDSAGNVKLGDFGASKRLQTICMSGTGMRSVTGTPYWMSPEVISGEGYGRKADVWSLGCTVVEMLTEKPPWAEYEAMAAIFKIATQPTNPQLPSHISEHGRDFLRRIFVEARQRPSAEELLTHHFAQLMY
MEKK2wt PB1 HTS – modulators of MEK5 binding to wildtype MEKK2, primary screen, biochemical, multiplex bead flow cytometry, Alexa488-MEK5; Alexa488-MEK5 binding to MEKK2 WT; actives lie on both sides; binding response (% of control), % at 10 µM; actives 1.1% (n = 290,000); in the data active = binding response below about 67% or above about 130%
MEKK2wt confirm – modulators of MEK5 binding to wildtype MEKK2, confirmation, biochemical, single concentration, multiplex bead flow cytometry; shares compounds with MEKK3 PB1 HTS; Alexa488-MEK5 binding to MEKK2 WT; actives lie on both sides; binding response (% of control), % at 10 µM; actives 2.4% (n = 5,900); AID 1892, 2009; in the data active = binding response below about 16% or above about 210%; inactive = in between
MEKK2mut confirm – mutant MEKK2 PB1-MEK5 binding signal retest – biochemical, single concentration, multiplex bead flow cytometry, confirmation | shares compounds with MEKK3 PB1 HTS | Alexa488-MEK5 binding to MEKK2 mutant | percent response, % at 10 µM | actives 2% (n = 5,900); in the data active = percent response mostly above about 71%, no sharp cut-off; inactive = mostly below about 38%;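 note: higher means compound restores mutant binding toward wildtype level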
MEKK3 confirm – MEKK3 wild-type PB1 binding to MEK5, inhibitors, confirmation, biochemical, bead multiplex flow cytometry, single concentration, wildtype | Alexa488-MEK5 binding to MEKK3; stronger effect = lower value | shares compounds with MEKK3 PB1 HTS | binding response (% of control), % at 10 µM | actives 1.8% (n = 5,900) | AID 1894, 2009;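 active = binding response below 72% of control, or above a set upper limit, though filed actives all read lower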;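 note: 100% = DMSO only wells and 0% = binding blocked by excess unlabeled MEK5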
An asterisk follows results filed as active; . = not tested or not shown; [ ] = remark or other dose. This is a sample that favours compounds with a hit; in the whole collection about 2.3% have one here.

SMILES	Arrestin-AP2 inh	MEKK2mut PB1 HTS	MEKK3 PB1 HTS	MEKK2wt PB1 HTS	MEKK2wt confirm	MEKK2mut confirm	MEKK3 confirm
Cc1cccc2sc(N(CCCN(C)C)C(=O)c3nc4ccccc4s3)nc12	-4	-3	67*[inhibitor]	83	158	42	100
Cc1ccc(S(=O)(=O)N(C)CCCC(=O)n2nc(C)cc2C)cc1	-11	-39	0.0*[inhibitor]	0.0*[inhibitor]	103	-2	103
COc1cc(/C=C(\C(=O)O)c2ccc(S(=O)(=O)N3CCCC3)s2)ccc1OCCC(C)C	5	.	.	.	.	.	.
Cc1ccc(C(=O)N/C(=C\c2ccc(-c3cccc([N+](=O)[O-])c3)o2)C(=O)NCCCN(C)C)cc1	-1	22	112	141*	113	6	95
c1ccc(-c2cc(-c3nnc4n3N=C(c3ccc5ccccc5c3)CS4)[nH]n2)cc1	-9	-1	107	71*[inhibitor]	75	-17	98
Cc1ccc(CSc2nc3c(c(=O)[nH]2)CCC3)cc1	10	10	109	107	.	.	.
O=C(CN1CCC(C(O)(c2ccccc2)c2ccccc2)CC1)Nc1cc(Cl)ccc1Cl	11	-14	72*[inhibitor]	78	98	-2	104
O=C(NCC(F)(F)F)Nc1cccnc1	6	22	127*	121	105	1	101
C=CCN1C(=O)/C(=C2/Sc3ccccc3N2CC)SC1=S	-9	0	100	97	.	.	.
COCCn1c(SCC(=O)Nc2ccccc2)nc2c(oc3ccccc32)c1=O	17	-46	4.0*[inhibitor]	7.0*[inhibitor]	107	-3	106
COC(=O)C1(CCSC)NC(c2ccco2)C2C(=O)N(C)C(=O)C21 (configuration not stated)	4	-16	2.0*[inhibitor]	1.0*[inhibitor]	107	1	106
CCOC(=O)C1(Cc2cccc(Cl)c2)CCCN(C(=O)CCNC(C)=O)C1 (configuration not stated)	15	4	103	112	.	.	.
COCCN(C(=O)c1ccc(N(C)S(=O)(=O)c2ccc(C)cc2)cc1)c1c(N)n(CC(C)C)c(=O)[nH]c1=O	2	.	.	.	.	.	.
C=CCN1C(=O)C2(OCCCO2)c2cc(Cl)ccc21	-5	6	100	102	.	.	.
CCc1ccc(N(C(=O)c2snc(C(N)=O)c2N)C(C(=O)NC2CCCC2)c2ccco2)cc1 (configuration not stated)	18	-1	101	95	.	.	.
N=C(N)SCc1nc2ccccc2c(=O)n1-c1ccccc1Cl	-7	10	135*	128	100	2	102
Cc1ccc2nsnc2c1NC(=O)c1ccc([N+](=O)[O-])o1	43	-3	101	100	.	.	.
Cc1cc2c(=O)n(Cc3ccco3)c(SCC(=O)NCc3ccco3)nc2s1	4	-21	2.0*[inhibitor]	2.0*[inhibitor]	100	11	102
Cc1cc(C)c2nc(NCCCNC(=S)NCCCN(C)C)c(C#N)cc2c1	29	37	97	164*	165	42	109
C/C=C(\C)C(=O)NCCN1C2=NC[C@H](Cc3ccccc3)N2C[C@@H]1Cc1ccc(OC)cc1	10	16	109	153*	102	-2	103
O=C(Nc1ccc(C2=NCCN2)cc1)c1ccc(Cl)c(C(=O)Nc2ccc(C3=NCCN3)cc2)c1	.	34	66*[inhibitor]	144*	130	12	102
N#C/C(=C\c1ccccc1[N+](=O)[O-])C(=O)NC1CCCCC1	41	-17	40*[inhibitor]	47*[inhibitor]	97	-6	99
Cn1c(=Nc2ccccc2)sc2ccccc21	40	-6	89	92	.	.	.
COc1ccc(CS(=O)(=O)CC2(O)CCN(C(=O)c3cccc(C(F)(F)F)c3)CC2)cc1	-2	-2	111	103	.	.	.
Cc1ccccc1C(=O)Nc1c(C(=O)N2CCCC2)cnn1-c1ccccc1	2	-2	91	96	.	.	.
SMILES	Arrestin-AP2 inh	MEKK2mut PB1 HTS	MEKK3 PB1 HTS	MEKK2wt PB1 HTS	MEKK2wt confirm	MEKK2mut confirm	MEKK3 confirm
Cc1cc(OCC(=O)OCC(=O)NC2CCCC2)ccc1Cl	-10	.	.	.	.	.	.
CCOc1ccc(NC(=O)N2CCC(c3nc4ccccc4[nH]3)CC2)cc1	9	3	102	106	.	.	.
O=C(COC(=O)CCNS(=O)(=O)c1ccc2c(c1)OCCO2)NC1CCCc2ccccc21 (configuration not stated)	-1	4	124*	115	100	-2	100
CSC1=NS(=O)(=O)c2c(C)nn(C)c2S1	-38	-1	99	99	.	.	.
COc1cc(/C=C/C(=O)Nc2ccncc2)cc(OC)c1OC	4	0	146*	106	112	3	106
O=C(CSc1nnc(-c2ccncc2)n1-c1ccc(Cl)cc1)NCc1cccs1	-9	9	124*	120	102	-3	102
Cc1nn(-c2ccc(F)cc2)c(Cl)c1/C=C/C(=O)OCC(=O)Nc1ccc(F)cc1F	9	-1	101	107	.	.	.
CCCOc1ccc(/C=N/NC(=O)CSCc2ccc([N+](=O)[O-])cc2)cc1OCC	6	1	135*	106	104	8	106
COc1ccc(C2C3=C(CC(C)(C)CC3=O)Nc3c2c(=O)n(C)c(=O)n3C)cc1OC (configuration not stated)	-9	1	128*	119	108	1	104
COCCNCC(=O)N1c2ccccc2Sc2ccccc21	43	12	104	109	.	.	.
Cc1cc(C)n(-c2nc(SCCN(C)C)c3c4c(sc3n2)CCCC4)n1	23	49*	124*	211*	152	28	98
Cc1nn(C)c(Sc2ccccn2)c1[N+](=O)[O-]	8	0	102	103	.	.	.
O=C(Cn1cc(S(=O)(=O)N2CCN(c3ccccc3F)CC2)c2ccccc2c1=O)NCCCN1CCCCCC1	3	-45	3.0*[inhibitor]	7.0*[inhibitor]	124	13	105
Cc1ccc(-n2c(O)c(C=NCc3ccccn3)c3ccccc3c2=O)cc1	-7	0	129*	106	92	-9	94
CSCCC(NC(N)=O)C(=O)Nc1cccc(S(=O)(=O)N2CCOCC2)c1 (configuration not stated)	-8	-9	72*[inhibitor]	83	98	0	102
CC(C)OC(=O)C(C)Oc1ccc(C(=O)NCCc2ccccc2)cc1 (configuration not stated)	28	4	123*	110	104	6	100
CCCOc1ccc(C(=O)NC(=S)N2CCN(c3cc4c(cc3F)c(=O)c(C(=O)O)cn4CC)CC2)cc1	-12	-9	100	94	.	.	.
